Data taken from ChEMBL document CHEMBL4689842, “EUbOPEN Chemogenomics Library wave 1” (2021).

Experiments:
U2OS [1] = assay: Multiplex assay against U2OS; assay type: toxicity, cell-based; conditions: human
How it was run: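 Values for tubulin, mitochondrial-mass and membrane-permeability phenotypes are per cents of cells with healthy nuclei. These cells were identified by CellPathfinder machine-learning gating of live cells that had been stained at seeding with Hoechst33342, BioTracker Green Microtubule Cytoskeleton Dye, MitoTracker Red and Annexin V Alexa Fluor 680 and imaged on a CQ1 microscope at 37°C and 5% CO2 after compound addition. The gating first set Hoechst high-intensity objects apart from normal cells, then split normal cells into healthy, pyknosed or fragmented nuclei, and pyknosed cells into mitotic or apoptotic.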

U2OS [2] = assay: Incucyte cell viability with U2OS; assay type: toxicity, cell-based; conditions: human, 10 µM, compound concentration 10 uM; also: filed as whole numbers so only -1 and 0 and 1 occur
[3] = 12 h, 1 µM, compound concentration 1 uM, replicate 1
[4] = 12 h, 1 µM, compound concentration 1 uM, replicate 2
[5] = 12 h, 10 µM, compound concentration 10 uM, replicate 1
[6] = 12 h, 10 µM, compound concentration 10 uM, replicate 2
[7] = 24 h, 1 µM, compound concentration 1 uM, replicate 1
[8] = 24 h, 1 µM, compound concentration 1 uM, replicate 2
[9] = 24 h, 10 µM, compound concentration 10 uM, replicate 1
[10] = 24 h, 10 µM, compound concentration 10 uM, replicate 2

CC(C)(C)c1cnc(CSc2cnc(NC(=O)C3CCNCC3)s2)o1 [BMS-387032]
Population Apoptotic (%) (U2OS [1]; [3]): 26%
Population Fragmented Nuclei (%) (U2OS [1]; [3]): 13%
Population Healthy Nuclei (%) (U2OS [1]; [3]): 69%
Population Hoechst High Intensity Objects (%) (U2OS [1]; [3]): 4%
Population Membrane Permeable-Phenotype (%) (U2OS [1]; [3]): 15%
Population Mitochondria Different-Phenotype (%) (U2OS [1]; [3]): 17%
Population Mitotic Cells (%) (U2OS [1]; [3]): 73%
Population Normal (%) (U2OS [1]; [3]): 95%
Population Pyknosed Nuclei (%) (U2OS [1]; [3]): 16%
Population Tubulin-Different-Phenotype (%) (U2OS [1]; [3]): 39%
Total Cell Count (U2OS [1]; [3]): 140
Population Apoptotic (%) (U2OS [1]; [4]): 14%
Population Fragmented Nuclei (%) (U2OS [1]; [4]): 11%
Population Healthy Nuclei (%) (U2OS [1]; [4]): 80%
Population Hoechst High Intensity Objects (%) (U2OS [1]; [4]): 15%
Population Membrane Permeable-Phenotype (%) (U2OS [1]; [4]): 21%
Population Mitochondria Different-Phenotype (%) (U2OS [1]; [4]): 31%
Population Mitotic Cells (%) (U2OS [1]; [4]): 85%
Population Normal (%) (U2OS [1]; [4]): 84%
Population Pyknosed Nuclei (%) (U2OS [1]; [4]): 7%
Population Tubulin-Different-Phenotype (%) (U2OS [1]; [4]): 37%
Total Cell Count (U2OS [1]; [4]): 143
Population Apoptotic (%) (U2OS [1]; [5]): 40%
Population Fragmented Nuclei (%) (U2OS [1]; [5]): 18%
Population Healthy Nuclei (%) (U2OS [1]; [5]): 61%
Population Hoechst High Intensity Objects (%) (U2OS [1]; [5]): 3%
Population Membrane Permeable-Phenotype (%) (U2OS [1]; [5]): 22%
Population Mitochondria Different-Phenotype (%) (U2OS [1]; [5]): 26%
Population Mitotic Cells (%) (U2OS [1]; [5]): 60%
Population Normal (%) (U2OS [1]; [5]): 96%
Population Pyknosed Nuclei (%) (U2OS [1]; [5]): 19%
Population Tubulin-Different-Phenotype (%) (U2OS [1]; [5]): 31%
Total Cell Count (U2OS [1]; [5]): 144
Population Apoptotic (%) (U2OS [1]; [6]): 18%
Population Fragmented Nuclei (%) (U2OS [1]; [6]): 19%
Population Healthy Nuclei (%) (U2OS [1]; [6]): 63%
Population Hoechst High Intensity Objects (%) (U2OS [1]; [6]): 13%
Population Membrane Permeable-Phenotype (%) (U2OS [1]; [6]): 10%
Population Mitochondria Different-Phenotype (%) (U2OS [1]; [6]): 47%
Population Mitotic Cells (%) (U2OS [1]; [6]): 81%
Population Normal (%) (U2OS [1]; [6]): 86%
Population Pyknosed Nuclei (%) (U2OS [1]; [6]): 17%
Population Tubulin-Different-Phenotype (%) (U2OS [1]; [6]): 25%
Total Cell Count (U2OS [1]; [6]): 109
Population Apoptotic (%) (U2OS [1]; [7]): 82%
Population Fragmented Nuclei (%) (U2OS [1]; [7]): 13%
Population Healthy Nuclei (%) (U2OS [1]; [7]): 75%
Population Hoechst High Intensity Objects (%) (U2OS [1]; [7]): 5%
Population Membrane Permeable-Phenotype (%) (U2OS [1]; [7]): 23%
Population Mitochondria Different-Phenotype (%) (U2OS [1]; [7]): 34%
Population Mitotic Cells (%) (U2OS [1]; [7]): 17%
Population Normal (%) (U2OS [1]; [7]): 94%
Population Pyknosed Nuclei (%) (U2OS [1]; [7]): 10%
Population Tubulin-Different-Phenotype (%) (U2OS [1]; [7]): 38%
Total Cell Count (U2OS [1]; [7]): 200
Population Apoptotic (%) (U2OS [1]; [8]): 55%
Population Fragmented Nuclei (%) (U2OS [1]; [8]): 11%
Population Healthy Nuclei (%) (U2OS [1]; [8]): 80%
Population Hoechst High Intensity Objects (%) (U2OS [1]; [8]): 8%
Population Membrane Permeable-Phenotype (%) (U2OS [1]; [8]): 22%
Population Mitochondria Different-Phenotype (%) (U2OS [1]; [8]): 36%
Population Mitotic Cells (%) (U2OS [1]; [8]): 44%
Population Normal (%) (U2OS [1]; [8]): 91%
Population Pyknosed Nuclei (%) (U2OS [1]; [8]): 8%
Population Tubulin-Different-Phenotype (%) (U2OS [1]; [8]): 36%
Total Cell Count (U2OS [1]; [8]): 166
Population Apoptotic (%) (U2OS [1]; [9]): 64%
Population Fragmented Nuclei (%) (U2OS [1]; [9]): 22%
Population Healthy Nuclei (%) (U2OS [1]; [9]): 45%
Population Hoechst High Intensity Objects (%) (U2OS [1]; [9]): 9%
Population Membrane Permeable-Phenotype (%) (U2OS [1]; [9]): 29%
Population Mitochondria Different-Phenotype (%) (U2OS [1]; [9]): 43%
Population Mitotic Cells (%) (U2OS [1]; [9]): 35%
Population Normal (%) (U2OS [1]; [9]): 90%
Population Pyknosed Nuclei (%) (U2OS [1]; [9]): 32%
Population Tubulin-Different-Phenotype (%) (U2OS [1]; [9]): 41%
Total Cell Count (U2OS [1]; [9]): 174
Population Apoptotic (%) (U2OS [1]; [10]): 78%
Population Fragmented Nuclei (%) (U2OS [1]; [10]): 12%
Population Healthy Nuclei (%) (U2OS [1]; [10]): 52%
Population Hoechst High Intensity Objects (%) (U2OS [1]; [10]): 17%
Population Membrane Permeable-Phenotype (%) (U2OS [1]; [10]): 24%
Population Mitochondria Different-Phenotype (%) (U2OS [1]; [10]): 41%
Population Mitotic Cells (%) (U2OS [1]; [10]): 21%
Population Normal (%) (U2OS [1]; [10]): 82%
Population Pyknosed Nuclei (%) (U2OS [1]; [10]): 34%
Population Tubulin-Different-Phenotype (%) (U2OS [1]; [10]): 27%
Total Cell Count (U2OS [1]; [10]): 118
Growth Rate (U2OS [2]; 0 h, replicate number 1, timepoint 0 hours): 0
Growth Rate (U2OS [2]; 6 h, replicate number 1, timepoint 6 hours): 1
Growth Rate (U2OS [2]; 6 h, replicate number 2, timepoint 6 hours): 0
Growth Rate (U2OS [2]; 12 h, replicate number 1, timepoint 12 hours): 0
Growth Rate (U2OS [2]; 18 h, replicate number 1, timepoint 18 hours): 0
Growth Rate (U2OS [2]; 24 h, replicate number 1, timepoint 24 hours): 0
